Results: ChEMBL document CHEMBL5344483, “Design and synthesis of novel chloropyridazine hybrids as promising anticancer agents acting by apoptosis induction and PARP-1 inhibition through a molecular hybridization strategy” (RSC Med Chem, 2024)
Activity calls are given as the source filed them. No cut-off for these calls is given here.

Tests used:
[1] = test system: FaDu; assay: Anticancer activity against human FaDu cells assessed as growth inhibition at 100 microg/mL by SRB assay relative to control; assay type: functional; settings: read-out: GI
Summary of the method: (§1)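 Cells seeded at 3×10^3 per well and allowed to attach for 24 h. Treated with 100 µg/mL compound for 48 h, triplicate wells, with a 1% v/v DMSO vehicle control. Fixed in 20% TCA, stained with 0.4% SRB, and OD read at 570 nm. Survival fraction is treated OD/control OD.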

[2] = test system: HeLa; assay: Anticancer activity against human HeLa cells assessed as growth inhibition at 100 microg/mL by SRB assay relative to control; assay type: functional; settings: read-out: GI; summary of the method: as §1
[3] = test system: MDA-MB-468; assay: Anticancer activity against human MDA-MB-468 cells assessed as growth inhibition at 100 microg/mL by SRB assay relative to control; assay type: functional; settings: read-out: GI; summary of the method: as §1
[4] = test system: A-375; assay: Anticancer activity against human A-375 cells assessed as growth inhibition at 100 microg/mL by SRB assay relative to control; assay type: functional; settings: read-out: GI; summary of the method: as §1
[5] = test system: SK-BR-3; assay: Anticancer activity against human SK-BR-3 cells assessed as growth inhibition at 100 microg/mL by SRB assay relative to control; assay type: functional; settings: read-out: GI; summary of the method: as §1
[6] = test system: Huh-7; assay: Anticancer activity against human Huh-7 cells assessed as growth inhibition at 100 microg/mL by SRB assay relative to control; assay type: functional; settings: read-out: GI; summary of the method: as §1
[7] = test system: HCT-116; assay: Anticancer activity against human HCT-116 cells assessed as growth inhibition at 100 microg/mL by SRB assay relative to control; assay type: functional; settings: read-out: GI; summary of the method: as §1
[8] = test system: MCF7; assay: Anticancer activity against human MCF7 cells assessed as growth inhibition at 100 microg/mL by SRB assay relative to control; assay type: functional; settings: read-out: GI; summary of the method: as §1
[9] = test system: A549; assay: Anticancer activity against human A549 cells assessed as growth inhibition at 100 microg/mL by SRB assay relative to control; assay type: functional; settings: read-out: GI; summary of the method: as §1
[10] = Cytotoxicity against human HSF (VGS) cells assessed as growth inhibition at 100 microg/mL by SRB assay relative to control; assay type: toxicity, cell-based; settings: at 100 µg/mL, read-out: GI
[11] = test system: HNO 97 cell line; assay: Cytotoxicity against human HNO97 cells by SRB assay; assay type: functional, cell-based
Summary of the method: (§2)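 Cells seeded at 3×10^3 per well and allowed to attach for 24 h. Exposed to […], 12.5, 25 and 50 µg/mL for 48 h, triplicate wells per concentration, with a 1% v/v DMSO vehicle. Fixed in 20% TCA, stained with 0.4% SRB, and OD read at 570 nm. IC50 from sigmoidal dose-response fit of survival fraction (treated/control OD).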

[12] = test system: HNO 97 cell line; assay: Anticancer activity against human HNO97 cells assessed as growth inhibition at 100 microg/mL by SRB assay relative to control; assay type: functional; settings: read-out: GI; summary of the method: as §1
[13] = test system: NCI-H460; assay: Anticancer activity against human NCI-H460 cells assessed as growth inhibition at 100 microg/mL by SRB assay relative to control; assay type: functional; settings: read-out: GI; summary of the method: as §1
[14] = test system: MDA-MB-468; assay: Cytotoxicity against human MDA-MB-468 cells by SRB assay; assay type: functional, cell-based; summary of the method: as §2
[15] = test system: FaDu; assay: Cytotoxicity against human FaDu cells by SRB assay; assay type: functional, cell-based; summary of the method: as §2
[16] = target: Poly [ADP-ribose] polymerase 1 (Homo sapiens, UniProt P09874); assay: Inhibition of PARP1 (unknown origin) by ELISA
Sequence of Poly [ADP-ribose] polymerase 1 (P09874 whole entry): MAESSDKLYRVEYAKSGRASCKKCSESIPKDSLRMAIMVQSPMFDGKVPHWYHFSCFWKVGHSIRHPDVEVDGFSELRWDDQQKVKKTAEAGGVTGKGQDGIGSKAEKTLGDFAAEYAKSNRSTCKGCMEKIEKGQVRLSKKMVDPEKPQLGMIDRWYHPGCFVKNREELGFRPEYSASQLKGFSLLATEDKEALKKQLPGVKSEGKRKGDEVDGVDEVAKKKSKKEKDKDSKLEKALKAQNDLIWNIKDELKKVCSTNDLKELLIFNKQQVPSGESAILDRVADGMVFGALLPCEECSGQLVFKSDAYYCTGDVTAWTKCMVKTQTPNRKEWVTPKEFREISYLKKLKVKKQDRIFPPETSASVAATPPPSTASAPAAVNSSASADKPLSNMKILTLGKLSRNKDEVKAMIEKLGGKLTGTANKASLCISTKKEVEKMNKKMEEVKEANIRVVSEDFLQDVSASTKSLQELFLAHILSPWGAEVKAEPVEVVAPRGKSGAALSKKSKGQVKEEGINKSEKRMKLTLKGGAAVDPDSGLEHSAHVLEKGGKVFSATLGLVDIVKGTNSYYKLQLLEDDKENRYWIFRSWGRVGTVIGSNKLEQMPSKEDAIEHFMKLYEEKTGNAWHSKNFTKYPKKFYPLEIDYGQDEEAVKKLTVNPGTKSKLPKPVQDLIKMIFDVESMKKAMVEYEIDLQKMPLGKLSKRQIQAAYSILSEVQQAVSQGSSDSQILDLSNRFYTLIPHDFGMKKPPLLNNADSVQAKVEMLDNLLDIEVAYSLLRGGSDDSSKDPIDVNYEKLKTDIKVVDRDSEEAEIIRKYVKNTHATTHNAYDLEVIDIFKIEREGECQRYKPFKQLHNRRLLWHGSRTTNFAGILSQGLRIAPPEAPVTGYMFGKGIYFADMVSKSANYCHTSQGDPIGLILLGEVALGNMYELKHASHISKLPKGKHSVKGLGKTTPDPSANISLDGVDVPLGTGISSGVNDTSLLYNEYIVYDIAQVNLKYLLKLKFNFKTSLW

[17] = test system: MDA-MB-231; assay: Antiproliferative activity against human MDA-MB-231 cells assessed as reduction in cell growth by coomassie Brilliant Blue staining based analysis; assay type: functional

| IC50 [16] [µM] | Structure (SMILES) | inhibition of growth at 100 µg/mL [1] [%] | inhibition of growth at 100 µg/mL [2] [%] | inhibition of growth at 100 µg/mL [3] [%] | inhibition of growth at 100 µg/mL [4] [%] | inhibition of growth at 100 µg/mL [5] [%] | inhibition of growth at 100 µg/mL [6] [%] | inhibition of growth at 100 µg/mL [7] [%] | inhibition of growth at 100 µg/mL [8] [%] | inhibition of growth at 100 µg/mL [9] [%] | inhibition at 100 microg/mL [10] [%] | IC50 [11] [µM] | inhibition of growth at 100 µg/mL [12] [%] | inhibition of growth at 100 µg/mL [13] [%] | IC50 [14] [µM] | IC50 [15] [µM] | Activity [17] |
| --- | --- | --- | --- | --- | --- | --- | --- | --- | --- | --- | --- | --- | --- | --- | --- | --- | --- |
|  | O=C(/C=C/c1ccc(Oc2ccc(Cl)nn2)cc1)c1ccc(OCc2ccc(F)c(Cl)c2)cc1 | 61.8 | 36.2 | 78.2 | 39 | 49.8 | 61.9 | 55 | 47.2 | 69.2 | 54 | 30.3 | 75.6 | 54.6 | 36.3 |  |  |
|  | O=C1NC(=O)/C(=C\c2ccc(Oc3ccc(Cl)nn3)cc2)S1 | 65.2 | 15.3 | 73 | 34.2 | 63.8 | 52.9 | 55.8 | 49.9 | 57.8 | 56.9 |  | 40.3 | 23.8 | 108 |  |  |
|  | O=C(/C=C/c1ccc(Oc2ccc(Cl)nn2)cc1)c1ccc(O)cc1 | 85 | 73.2 | 79.2 | 59.2 | 68.2 | 72 | 76.4 | 68.5 | 73.8 | 61 | 31.2 | 79.3 | 68.3 | 116 | 122 |  |
|  | O=C(/C=C/c1ccc(Oc2ccc(Cl)nn2)cc1)c1ccc(OCc2ccc(OC(F)(F)F)cc2)cc1 | 84.9 | 40.5 | 80.3 | 53 | 67.4 | 66.3 | 39.6 | 53.6 | 57.8 | 49.4 | 20.3 | 81 | 49.7 | 68.3 | 83.5 |  |
|  | O=C(/C=C/c1ccc(Oc2ccc(Cl)nn2)cc1)c1ccc([N+](=O)[O-])cc1 | 82.7 | 63.9 | 91.9 | 62.2 | 74.8 | 72.1 | 55.1 | 72.9 | 75.1 | 65.6 | 28.8 | 88.6 | 64.2 | 36.7 | 60.2 |  |
| 0.002 | COC1CCN(C(=O)c2cc(Cc3n[nH]c(=O)c4ccccc34)ccc2F)CC1 [AZD2461] |  |  |  |  |  |  |  |  |  |  |  |  |  |  |  |  |
|  | Cc1ccc(C(=O)/C=C/c2ccc(Oc3ccc(Cl)nn3)cc2)cc1 | 80.2 | 72.4 | 88 | 69.1 | 70.6 | 75.4 | 78.5 | 72.4 | 74.1 | 67.8 | 15.7 | 84.8 | 72.4 | 74.1 | 120 | Active |
|  | COc1ccc(C(=O)/C=C/c2ccc(Oc3ccc(Cl)nn3)cc2)cc1 | 68.2 | 58.4 | 85.6 | 52.6 | 66.7 | 71.4 | 62.7 | 62.1 | 77 | 53.5 | 54.5 | 69.1 | 63.1 | 112 |  |  |
|  | O=C(/C=C/c1ccc(Oc2ccc(Cl)nn2)cc1)c1ccccc1 | 80.9 | 51 | 90.5 | 29.3 | 70.5 | 74.8 | 39 | 63 | 66.4 | 52.2 | 16.9 | 85.3 | 55.9 | 26.4 | 17.8 | Active |
|  | O=C(/C=C/c1ccc(Oc2ccc(Cl)nn2)cc1)c1ccc(OCc2ccccc2)cc1 | 85.4 | 68.2 | 89.8 | 67.2 | 73.2 | 73.9 | 61.4 | 71.7 | 77.1 | 67.8 | 74.5 | 85.5 | 46.9 | 54.2 | 79 |  |
| 3 | O=c1[nH]nc2c3c(cccc13)Oc1ccc(CN3CCC(O)CC3)cc1-2 [E-7016] |  |  |  |  |  |  |  |  |  |  |  |  |  |  |  |  |
|  | COc1ccc(COc2ccc(C(=O)/C=C/c3ccc(Oc4ccc(Cl)nn4)cc3)cc2)cc1 | 75.5 | 40.4 | 88.4 | 59.3 | 60.8 | 69.3 | 44 | 60.6 | 72 | 53.5 | 40.2 | 82.4 | 44.8 | 93 | 95.2 |  |
| 1.92 | COc1cc(O)ccc1C(=O)/C=C/c1ccc(O)cc1 |  |  |  |  |  |  |  |  |  |  |  |  |  |  |  |  |
|  | COc1cccc2c1C(=O)c1c(O)c3c(c(O)c1C2=O)C[C@@](O)(C(=O)CO)C[C@@H]3O[C@H]1C[C@H](N)[C@H](O)[C@H](C)O1 [DOXORUBICIN] | 84.5 | 73 | 94 | 84 | 71.1 | 69.6 | 82.9 | 75.6 | 66.7 | 52.9 | 7 | 84.5 | 75.5 | 6.8 | 14 |  |
| 25 | CC1(COc2ccc(/C=C3/SC(O)=NC3=O)cc2)CCCCC1 |  |  |  |  |  |  |  |  |  |  |  |  |  |  |  |  |
